Key:
[1] = biological target: Metabotropic glutamate receptor 5 (Rattus norvegicus) (UniProt P31424); assay: Positive allosteric modulation of rat mGluR5 stably expressed in HEK293 cells assessed as increase in intracellular calcium level by Fluo-4AM dye-based fluorescence assay relative to glutamate; assay type: functional, cell-based
[2] = biological target: T1, Metabotropic glutamate receptor 5 (Rattus norvegicus, UniProt P31424); assay: Positive allosteric modulation of rat mGluR5 stably expressed in HEK293 cells assessed as increase in intracellular calcium level by Fluo-4AM dye-based fluorescence assay; assay type: functional, cell-based; details: read-out: EC50
Procedure, shortened: (§1)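 HEK293 cells stably expressing rat mGlu5 (low receptor density line), 15,000 cells/well, grown overnight at 37°C/5% CO2. Loaded with Fluo-4AM for 50 min at 37°C in HBSS with 20 mM HEPES, 2.5 mM probenecid, pH 7.4. Triple add: compound, then EC20 glutamate 140 s later, then EC80 glutamate 60 s later. Calcium fluorescence read over time. Values are means of ≥3 independent experiments run in duplicate or triplicate.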

[3] = biological target: T1, Metabotropic glutamate receptor 5; assay: Agonist activity at rat mGluR5 stably expressed in HEK293 cells assessed as increase in intracellular calcium level by Fluo-4AM dye-based fluorescence assay relative to glutamate; assay type: cell-based; details: read-out: Efficacy
Procedure, shortened: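 HEK293 cells stably expressing rat mGlu5 (low receptor density), 15,000 cells/well, grown overnight, then loaded with Fluo-4AM for 50 min at 37°C in HBSS/20 mM HEPES/2.5 mM probenecid, pH 7.4. Triple-add protocol: compound, then glutamate EC20 140 s later, then EC80 60 s later. Fluorescence read over time. At least three independent runs in duplicate or triplicate; response given as % of glutamate maximum.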

[4] = biological target: T1, Metabotropic glutamate receptor 5; assay: Agonist activity at rat mGluR5 stably expressed in HEK293 cells assessed as increase in intracellular calcium level by Fluo-4AM dye-based fluorescence assay; assay type: cell-based; details: read-out: EC50; procedure, shortened: as §1

Chain of Metabotropic glutamate receptor 5 (Rattus norvegicus) (P31424 21-1203 limits assumed): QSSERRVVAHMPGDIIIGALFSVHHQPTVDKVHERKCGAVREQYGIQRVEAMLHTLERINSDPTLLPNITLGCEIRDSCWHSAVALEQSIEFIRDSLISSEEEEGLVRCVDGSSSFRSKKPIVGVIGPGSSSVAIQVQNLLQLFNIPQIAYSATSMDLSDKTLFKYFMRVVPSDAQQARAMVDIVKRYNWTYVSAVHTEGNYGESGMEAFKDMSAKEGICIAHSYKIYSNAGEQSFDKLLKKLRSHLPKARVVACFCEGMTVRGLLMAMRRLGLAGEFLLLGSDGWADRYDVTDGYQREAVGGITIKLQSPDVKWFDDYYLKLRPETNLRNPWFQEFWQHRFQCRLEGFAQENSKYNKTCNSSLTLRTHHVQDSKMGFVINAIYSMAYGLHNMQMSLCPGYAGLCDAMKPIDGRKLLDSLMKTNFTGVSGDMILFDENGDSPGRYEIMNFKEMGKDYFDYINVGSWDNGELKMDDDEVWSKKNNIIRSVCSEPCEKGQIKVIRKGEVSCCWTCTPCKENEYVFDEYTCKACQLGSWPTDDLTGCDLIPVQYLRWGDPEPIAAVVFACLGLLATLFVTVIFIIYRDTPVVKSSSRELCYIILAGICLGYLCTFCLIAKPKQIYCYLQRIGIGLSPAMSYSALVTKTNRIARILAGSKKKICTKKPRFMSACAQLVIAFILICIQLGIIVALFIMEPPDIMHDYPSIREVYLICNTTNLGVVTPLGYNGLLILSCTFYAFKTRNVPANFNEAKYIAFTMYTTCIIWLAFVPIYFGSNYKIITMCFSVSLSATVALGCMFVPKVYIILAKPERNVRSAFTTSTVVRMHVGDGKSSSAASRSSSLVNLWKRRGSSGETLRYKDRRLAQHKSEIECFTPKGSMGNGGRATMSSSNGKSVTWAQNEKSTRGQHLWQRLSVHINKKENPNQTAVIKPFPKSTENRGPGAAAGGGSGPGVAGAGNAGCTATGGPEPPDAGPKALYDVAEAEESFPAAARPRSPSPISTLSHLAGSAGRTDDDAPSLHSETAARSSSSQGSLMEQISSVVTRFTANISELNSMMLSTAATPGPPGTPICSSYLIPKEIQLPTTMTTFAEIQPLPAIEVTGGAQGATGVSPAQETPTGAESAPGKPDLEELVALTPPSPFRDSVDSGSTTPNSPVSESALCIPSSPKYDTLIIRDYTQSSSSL
T1 sequence (P31424 whole entry): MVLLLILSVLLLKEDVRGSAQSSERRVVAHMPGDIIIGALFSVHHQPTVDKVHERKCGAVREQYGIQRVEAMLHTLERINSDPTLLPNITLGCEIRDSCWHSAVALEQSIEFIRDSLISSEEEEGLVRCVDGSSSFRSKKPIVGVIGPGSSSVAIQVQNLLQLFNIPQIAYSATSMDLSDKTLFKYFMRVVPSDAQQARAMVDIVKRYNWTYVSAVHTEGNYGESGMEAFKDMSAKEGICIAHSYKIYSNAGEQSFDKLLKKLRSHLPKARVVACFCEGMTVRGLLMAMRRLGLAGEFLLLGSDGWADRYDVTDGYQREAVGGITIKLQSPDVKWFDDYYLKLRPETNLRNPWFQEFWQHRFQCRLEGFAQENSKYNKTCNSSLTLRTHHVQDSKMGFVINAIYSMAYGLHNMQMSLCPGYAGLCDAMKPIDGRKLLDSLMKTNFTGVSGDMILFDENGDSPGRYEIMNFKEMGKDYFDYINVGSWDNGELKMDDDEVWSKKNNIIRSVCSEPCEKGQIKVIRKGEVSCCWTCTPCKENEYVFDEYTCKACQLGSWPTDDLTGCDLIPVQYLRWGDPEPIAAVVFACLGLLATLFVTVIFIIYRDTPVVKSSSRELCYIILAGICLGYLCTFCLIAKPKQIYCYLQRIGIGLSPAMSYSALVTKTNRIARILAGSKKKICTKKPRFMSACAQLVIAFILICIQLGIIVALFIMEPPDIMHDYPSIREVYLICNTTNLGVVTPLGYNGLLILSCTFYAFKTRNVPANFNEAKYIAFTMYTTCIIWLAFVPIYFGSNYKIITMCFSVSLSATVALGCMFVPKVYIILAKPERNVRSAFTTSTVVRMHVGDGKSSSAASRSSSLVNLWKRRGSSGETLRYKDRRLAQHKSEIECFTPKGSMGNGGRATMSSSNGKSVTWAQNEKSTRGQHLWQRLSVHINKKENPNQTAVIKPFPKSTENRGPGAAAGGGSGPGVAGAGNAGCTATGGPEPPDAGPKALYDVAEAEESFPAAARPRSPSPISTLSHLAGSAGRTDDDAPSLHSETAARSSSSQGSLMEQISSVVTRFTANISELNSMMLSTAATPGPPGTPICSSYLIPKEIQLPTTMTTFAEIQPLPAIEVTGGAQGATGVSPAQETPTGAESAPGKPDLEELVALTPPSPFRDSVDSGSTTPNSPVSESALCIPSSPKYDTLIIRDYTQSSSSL

SMILES	Efficacy [1] [%]	EC50 [2] [nM]	Emax [3] [%]	EC50 [4] [nM]
CC(C)[C@@H](C)NC(=O)c1ccc(C#Cc2cccc(F)c2)cn1	69.3	4.5	22.5	1470
C[C@@H](NC(=O)c1ncc(C#Cc2cccc(F)c2)cn1)C(C)(C)O	64.1	47.6	19.2	4130
C[C@@H](NC(=O)c1ccc(C#Cc2ccc(F)cc2)cn1)C(C)(C)O	66.2	12.3	38.4	1520
CCCNC(=O)c1ccc(C#Cc2cccc(F)c2)cn1	65.9	34.4	8.3	3010
C[C@H](NC(=O)c1ccc(C#Cc2cccc(F)c2)cn1)C(F)(F)F	60.8	21.9	21.4	1390
C[C@@H](NC(=O)c1ccc(C#Cc2cc(F)ccn2)cn1)C(C)(C)O	66.2	36	33	3980
Cc1ccc(C#Cc2ccc(C(=O)N[C@H](C)C(C)(C)O)nc2)cc1	63.1	107	–	–
CC(C)(O)CNC(=O)c1ccc(C#Cc2cccc(F)c2)cn1	61.5	34.6	20	4020
C[C@@H](NC(=O)c1ccc(C#Cc2cccnc2)cn1)C(C)(C)O	71.5	344	25.9	9300
CC(C)[C@H](C)NC(=O)c1ccc(C#Cc2cccc(F)c2)cn1	66.7	20.4	13.1	2220
C[C@@H](NC(=O)c1ccc(C#Cc2cccc(F)c2)nc1)C(C)(C)O	64.9	80	26.6	6800
Cc1cccc(C#Cc2ccc(C(=O)N[C@H](C)C(C)(C)O)nc2)c1	68.6	6.5	20.8	1360
CC(C)(C)NC(=O)c1ccc(C#Cc2cccc(F)c2)cn1	–	2.6	–	–
C[C@@H](NC(=O)c1ccc(C#Cc2ccc(F)cc2F)cn1)C(C)(C)O	61.2	26.6	38.2	3690
C[C@H](NC(=O)c1ccc(C#Cc2cccc(F)c2)cn1)C(C)(C)C	70.8	51.9	20	5400
C[C@@H](NC(=O)c1cnc(C#Cc2cccc(F)c2)cn1)C(C)(C)O	64.4	12.5	17.2	3040
Cc1ccccc1C#Cc1ccc(C(=O)N[C@H](C)C(C)(C)O)nc1	59.9	217	24.1	12400
C[C@@H](NC(=O)c1ccc(C#Cc2cc(F)cc(F)c2)cn1)C(C)(C)O	61.6	58.2	37.9	3670
C[C@@H](NC(=O)c1ccc(C#Cc2ncccc2F)cn1)C(C)(C)O	60.6	33.8	29.2	3700
C[C@@H](NC(=O)c1ccc(C#Cc2ccc(F)cn2)cn1)C(C)(C)O	64.6	28.2	13.5	1700
C[C@@H](NC(=O)c1ccc(C#Cc2cccc(F)n2)cn1)C(C)(C)O	63	13.6	8.3	1300
C[C@@H](NC(=O)c1ccc(C#Cc2cccc(F)c2)cn1)C(C)(C)C	66	17.8	31.2	2750
O=C(NCC(F)(F)F)c1ccc(C#Cc2cccc(F)c2)cn1	67	224	5.8	10700
C[C@@H](NC(=O)c1ccc(C#CC2CC2)cn1)C(C)(C)O	63.4	1290	–	–
Cc1cc(C(=O)N[C@H](C)C(C)(C)O)ncc1C#Cc1cccc(F)c1	66.6	242	–	–
CC1(NC(=O)c2ccc(C#Cc3ccncc3)cn2)COC1	36	691	–	–
